These results are taken from ChEMBL document CHEMBL1275278, “Synthesis and pharmacological evaluation of clubbed isopropylthiazole derived triazolothiadiazoles, triazolothiadiazines and mannich bases as potential antimicrobial and antitubercular agents” (Eur J Med Chem, 2010).

Common to all, as to format: functional
Assay [1] has as its system Saccharomyces cerevisiae. The assay can be described thus: Antifungal activity against Saccharomyces cerevisiae ATCC 9763 after 24 hrs by broth microdilution method. Conditions: ATCC 9763, 24 h. A general note: Broth dilution looks for growth in wells or tubes with falling amounts of substance.
The test system of assay [2] is Pseudomonas aeruginosa. Put plainly: Antibacterial activity against Pseudomonas aeruginosa ATCC 10145 after 24 hrs by broth microdilution method. As to conditions: ATCC 10145, 24 h. A digest of the protocol: (§1)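 Broth dilution in Mueller-Hinton broth. Tubes inoculated at 10⁵ cfu/mL and incubated 37 °C for 24 h. MIC taken as lowest concentration completely inhibiting growth. Media and media-plus-DMSO growth controls; ciprofloxacin and norfloxacin as reference standards.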

Assay [3] has as its system Escherichia coli. Put plainly: Antibacterial activity against Escherichia coli ATCC 10536 after 24 hrs by broth microdilution method. Conditions: ATCC 10536, 24 h. A digest of the protocol: as §1
For assay [4], the system named is Klebsiella pneumoniae. Put plainly: Antibacterial activity against Klebsiella pneumoniae ATCC 10031 after 24 hrs by broth microdilution method. As to conditions: ATCC 10031, 24 h. The essentials: as §1
In assay [5] the test system is Bacillus subtilis. The assay can be described thus: Antibacterial activity against Bacillus subtilis ATCC 60511 after 24 hrs by broth microdilution method. Conditions: ATCC 60511, 24 h. A digest of the protocol:
as §1

The subject of assay [6] is Enterococcus faecalis. Put plainly: Antibacterial activity against Streptococcus faecalis ATCC 14506 after 24 hrs by broth microdilution method. Conditions: ATCC 14506, 24 h. The essentials: as §1
The test system of assay [7] is Staphylococcus aureus. Put plainly: Antibacterial activity against Staphylococcus aureus ATCC 11632 after 24 hrs by broth microdilution method. As to conditions: ATCC 11632, 24 h. A digest of the protocol: as §1
Assay [8] has as its system Candida tropicalis. Put plainly: Antifungal activity against Candida tropicalis ATCC 1369 after 24 hrs by broth microdilution method. As to conditions: ATCC 1369, 24 h.
The subject of assay [9] is Aspergillus niger. The assay can be described thus: Antifungal activity against Aspergillus niger ATCC 6275 after 24 hrs by broth microdilution method. As to conditions: ATCC 6275, 24 h.
Assay [10] relates to Mycobacterium tuberculosis. Put plainly: Antimycobacterial activity against Mycobacterium tuberculosis H37Rv after 21 days by broth dilution assay. Conditions: 504 h. A digest of the protocol: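 Frozen culture in Middlebrook 7H9 broth with 10% albumin-dextrose-catalase and 0.2% glycerol, thawed and diluted in broth to 10⁵ cfu/mL. Compounds dissolved in DMSO, twofold diluted in broth; final DMSO 1.3%. Tubes inoculated, incubated at 37 °C. Growth compared visually against drug-free and drug- and inoculum-free controls and isoniazid. MIC = lowest concentration inhibiting ≥99% of the starting bacterial population.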

Values after ≈ are worked out from the molar mass of the structure shown.

As usually defined, the MIC is the least concentration at which growth counts as inhibited. Read a high MIC as weaker potency. Regarding `Cc1nn2c(-c3nc(C(C)C)cs3)nnc2s1`, the MIC in assay [1] came out at 62.5 µg/mL (≈ 236 µM); in assay [2] it was 62.5 µg/mL (≈ 236 µM); in assay [3], 125 µg/mL (≈ 471 µM); in assay [4], 16 µg/mL (≈ 60.3 µM); in [5] it was 31.2 µg/mL (≈ 118 µM); in assay [6] it was 31.2 µg/mL (≈ 118 µM). For the same compound, the MIC in [7] worked out at 62.5 µg/mL (≈ 236 µM); in [8], 31.2 µg/mL (≈ 118 µM); in [9], 31.2 µg/mL (≈ 118 µM); in [10] it was 31.2 µg/mL (≈ 118 µM).
As for `COc1ccc(/C=N/n2c(-c3nc(C(C)C)cs3)nn(CN3CCN(C)CC3)c2=S)cc1`, the MIC in [1] stood at 16 µg/mL (≈ 33.9 µM); in [2], 16 µg/mL (≈ 33.9 µM); in [3], 31.2 µg/mL (≈ 66.3 µM); in assay [4], 31.2 µg/mL (≈ 66.3 µM); in assay [5], 8 µg/mL (≈ 17 µM); in [6] it was 16 µg/mL (≈ 33.9 µM). The MIC was determined as 31.2 µg/mL (≈ 66.3 µM) in assay [7], 31.2 µg/mL (≈ 66.3 µM) in [8], 31.2 µg/mL (≈ 66.3 µM) in [9] and 16 µg/mL (≈ 33.9 µM) in assay [10].
In the case of `CC(C)c1csc(-c2nnc3n2NC(c2ccc(N(C)C)cc2)S3)n1` (stereo unspecified), the MIC was 31.2 µg/mL (≈ 83.9 µM) in assay [1]; 62.5 µg/mL (≈ 168 µM) in assay [2]; 62.5 µg/mL (≈ 168 µM) in assay [3]; 125 µg/mL (≈ 336 µM) in assay [4]; 62.5 µg/mL (≈ 168 µM) in assay [5]; 31.2 µg/mL (≈ 83.9 µM) in assay [6]. In addition, the MIC in assay [7] amounted to 16 µg/mL (≈ 43 µM); in assay [8] it was 31.2 µg/mL (≈ 83.9 µM); in [9], 31.2 µg/mL (≈ 83.9 µM); in assay [10], 4 µg/mL (≈ 10.7 µM).
Consider `Cc1ccc(C2=Nn3c(nnc3-c3nc(C(C)C)cs3)SC2)cc1`, for which the MIC in assay [1] turned out to be 62.5 µg/mL (≈ 176 µM); in assay [2], 8 µg/mL (≈ 22.5 µM); in assay [3], 8 µg/mL (≈ 22.5 µM); in assay [4], 8 µg/mL (≈ 22.5 µM); in assay [5], 31.2 µg/mL (≈ 87.9 µM); in assay [6] it was 31.2 µg/mL (≈ 87.9 µM). In addition, the MIC was 16 µg/mL (≈ 45 µM) in assay [7], 31.2 µg/mL (≈ 87.9 µM) in assay [8], 31.2 µg/mL (≈ 87.9 µM) in [9] and 16 µg/mL (≈ 45 µM) in assay [10].
Take `CC(C)c1csc(-c2nnc3n2NC(c2ccc([N+](=O)[O-])cc2)S3)n1` (stereo unspecified): the minimal inhibitory concentration (MIC) worked out at 16 µg/mL (≈ 42.7 µM) in assay [1]; 125 µg/mL (≈ 334 µM) in assay [2]; 62.5 µg/mL (≈ 167 µM) in [3]; 31.2 µg/mL (≈ 83.5 µM) in assay [4]; 62.5 µg/mL (≈ 167 µM) in [5]; 125 µg/mL (≈ 334 µM) in assay [6]. Also, the MIC in [7] came out at 125 µg/mL (≈ 334 µM); in assay [8], 8 µg/mL (≈ 21.4 µM); in assay [9], 8 µg/mL (≈ 21.4 µM); in assay [10], 62.5 µg/mL (≈ 167 µM).
Regarding `COc1ccc(/C=N/n2c(-c3nc(C(C)C)cs3)nn(CN3CCOCC3)c2=S)cc1`, the MIC in [1] was determined as 62.5 µg/mL (≈ 136 µM); in assay [2], 16 µg/mL (≈ 34.9 µM); in assay [3], 125 µg/mL (≈ 273 µM); in [4], 31.2 µg/mL (≈ 68.1 µM); in [5], 125 µg/mL (≈ 273 µM); in assay [6], 62.5 µg/mL (≈ 136 µM). Further, the MIC in assay [7] stood at 125 µg/mL (≈ 273 µM); in assay [8], 31.2 µg/mL (≈ 68.1 µM); in assay [9] it was 16 µg/mL (≈ 34.9 µM).
As to `O=C(O)c1cn(C2CC2)c2cc(N3CCNCC3)c(F)cc2c1=O` [CIPROFLOXACIN], the MIC in assay [2] is ≤ 5 µg/mL; in [3], ≤ 1 µg/mL; in assay [4] it was ≤ 1 µg/mL; in assay [5], ≤ 1 µg/mL; in assay [6], ≤ 5 µg/mL; in assay [7], ≤ 5 µg/mL.
In the case of `COc1cc(/C=N/n2c(-c3nc(C(C)C)cs3)nn(CN3CCOCC3)c2=S)cc(OC)c1OC`, the MIC in assay [1] came to 125 µg/mL (≈ 241 µM); in assay [2], 62.5 µg/mL (≈ 121 µM); in [3] it was 125 µg/mL (≈ 241 µM); in assay [4], 16 µg/mL (≈ 30.8 µM); in assay [5], 62.5 µg/mL (≈ 121 µM); in assay [6], 62.5 µg/mL (≈ 121 µM). The MIC was 125 µg/mL (≈ 241 µM) in [7], 62.5 µg/mL (≈ 121 µM) in assay [8], 62.5 µg/mL (≈ 121 µM) in assay [9] and 31.2 µg/mL (≈ 60.3 µM) in assay [10].
For `Cc1ccc(C(=O)Nn2c(-c3nc(C(C)C)cs3)n[nH]c2=S)cc1`, the MIC in assay [1] came out at 62.5 µg/mL (≈ 174 µM); in assay [2], 125 µg/mL (≈ 348 µM); in [3], 62.5 µg/mL (≈ 174 µM); in assay [4], 62.5 µg/mL (≈ 174 µM); in assay [5] it was 62.5 µg/mL (≈ 174 µM); in [6], 125 µg/mL (≈ 348 µM). In addition, the MIC came to 62.5 µg/mL (≈ 174 µM) in assay [7], 125 µg/mL (≈ 348 µM) in [8], 62.5 µg/mL (≈ 174 µM) in assay [9] and 31.2 µg/mL (≈ 86.9 µM) in assay [10].
Turning to `CC(C)c1csc(-c2nnc3n2N=C(c2ccccc2)CS3)n1`, the MIC in [1] stood at 62.5 µg/mL (≈ 183 µM); in [2] it was 62.5 µg/mL (≈ 183 µM); in [3] it was 125 µg/mL (≈ 366 µM); in [4] it was 125 µg/mL (≈ 366 µM); in [5] it was 62.5 µg/mL (≈ 183 µM); in assay [6] it was 125 µg/mL (≈ 366 µM). The minimum inhibitory concentration (MIC) in assay [7] was found to be 125 µg/mL (≈ 366 µM); in [8], 125 µg/mL (≈ 366 µM); in [9] it was 62.5 µg/mL (≈ 183 µM); in [10] it was 125 µg/mL (≈ 366 µM).
For `CCn1cc(C(=O)O)c(=O)c2cc(F)c(N3CCNCC3)cc21` [NORFLOXACIN], the MIC is ≤ 5 µg/mL in assay [2]; ≤ 1 µg/mL in assay [3]; ≤ 1 µg/mL in [4]; ≤ 1 µg/mL in [5]; ≤ 5 µg/mL in [6]; ≤ 5 µg/mL in assay [7].
